ChEMBL document CHEMBL3232758, “Synthesis and evaluation of carbon-linked analogs of dual orexin receptor antagonist filorexant” (Bioorg Med Chem Lett, 2014)
≈ marks a conversion by molar mass, not a printed value. Calls of active or inactive are those of the source. No cut-off for these calls is given here.

Tests used:
[1] = biological target: T1, Orexin receptor type 2 (Homo sapiens, UniProt O43614); assay: Antagonist activity at human OX2 receptor assessed as Ca2+ flux by FLIPR assay; format: functional
T1 sequence (O43614 whole entry): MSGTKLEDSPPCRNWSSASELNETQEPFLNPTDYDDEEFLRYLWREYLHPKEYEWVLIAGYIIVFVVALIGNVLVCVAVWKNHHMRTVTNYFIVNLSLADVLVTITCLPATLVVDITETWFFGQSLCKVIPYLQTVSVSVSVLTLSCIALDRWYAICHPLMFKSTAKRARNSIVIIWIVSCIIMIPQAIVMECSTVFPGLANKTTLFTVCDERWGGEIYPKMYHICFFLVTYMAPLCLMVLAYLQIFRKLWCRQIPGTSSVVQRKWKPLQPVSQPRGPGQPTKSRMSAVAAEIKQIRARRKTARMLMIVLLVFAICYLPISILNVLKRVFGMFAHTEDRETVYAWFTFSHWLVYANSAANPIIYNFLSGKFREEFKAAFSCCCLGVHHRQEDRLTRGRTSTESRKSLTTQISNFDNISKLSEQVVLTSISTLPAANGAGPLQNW

[2] = biological target: T1, Orexin receptor type 2; assay: Binding affinity to human OX2 receptor in cell membrane by in vitro radioligand binding assay; format: cell membranes
Outline: (§1)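 Radioligand binding to membranes from human cells overexpressing OX1R or OX2R; affinity expressed as Ki.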

[3] = biological target: T2, Orexin/Hypocretin receptor type 1 (Homo sapiens, UniProt O43613); assay: Binding affinity to human OX1 receptor in cell membrane by in vitro radioligand binding assay; format: cell membranes; outline: as §1
T2 sequence (O43613 whole entry): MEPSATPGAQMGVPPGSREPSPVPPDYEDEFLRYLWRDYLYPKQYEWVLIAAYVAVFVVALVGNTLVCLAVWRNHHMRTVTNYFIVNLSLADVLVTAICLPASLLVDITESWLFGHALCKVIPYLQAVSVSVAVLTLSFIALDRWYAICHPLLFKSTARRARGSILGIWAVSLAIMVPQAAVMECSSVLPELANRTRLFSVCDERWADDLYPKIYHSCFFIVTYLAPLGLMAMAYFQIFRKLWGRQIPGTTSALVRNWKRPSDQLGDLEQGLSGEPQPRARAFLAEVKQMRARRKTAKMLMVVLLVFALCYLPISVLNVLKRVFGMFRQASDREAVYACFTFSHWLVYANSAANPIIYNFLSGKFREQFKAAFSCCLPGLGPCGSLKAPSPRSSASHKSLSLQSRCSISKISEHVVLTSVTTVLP

[4] = biological target: T2, Orexin/Hypocretin receptor type 1; assay: Antagonist activity at human OX1 receptor assessed as Ca2+ flux by FLIPR assay; format: functional
[5] = tested on: Mus musculus; assay: Sleep promoting activity in wild type mouse sleep EEG model assessed as increase in REM sleep at 100 mg/kg, po administered during dark or active phase 4 hrs prior to lights on measured for 2 hrs following drug administration; format: functional, organism-based; design: dose 100 mg/kg
Outline: (§2)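 Mice carried surgically implanted radiotelemetry transmitters recording EEG and EMG to score vigilance state; wildtype n = 5, OX2R knockout n = 6. Oral 100 mg/kg or vehicle (20% Vit. E TPGS) in a balanced cross-over, dosed in the dark (active) phase 4 h before lights on. Mean time per state was taken in 30 min intervals and compared by a linear mixed-effects repeated-measures t-test.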

[6] = Plasma protein binding in dog; format: ADME, cell-free, Canis lupus familiaris; conditions: read-out: PPB (converted)
[7] = biological target: Cytochrome P450 2D6 (Homo sapiens, UniProt P10635); assay: Inhibition of CYP2D6 (unknown origin); format: ADME
Chain of Cytochrome P450 2D6 (P10635 whole entry): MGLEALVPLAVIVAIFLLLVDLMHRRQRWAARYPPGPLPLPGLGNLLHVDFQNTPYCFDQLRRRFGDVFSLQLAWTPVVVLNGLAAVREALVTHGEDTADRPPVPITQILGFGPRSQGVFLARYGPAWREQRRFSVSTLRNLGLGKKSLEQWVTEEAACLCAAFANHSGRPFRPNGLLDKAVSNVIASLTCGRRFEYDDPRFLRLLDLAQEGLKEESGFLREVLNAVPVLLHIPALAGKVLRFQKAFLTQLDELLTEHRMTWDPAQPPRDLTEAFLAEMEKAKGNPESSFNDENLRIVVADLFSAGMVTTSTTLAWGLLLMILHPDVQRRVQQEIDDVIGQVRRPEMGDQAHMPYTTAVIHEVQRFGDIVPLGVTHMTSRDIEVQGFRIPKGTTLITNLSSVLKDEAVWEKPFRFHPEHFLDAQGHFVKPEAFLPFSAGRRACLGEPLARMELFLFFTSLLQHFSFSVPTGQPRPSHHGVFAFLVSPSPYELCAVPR

[8] = biological target: T3, Cytochrome P450 3A4 (Homo sapiens, UniProt P08684); assay: Time-dependent inhibition of CYP3A4 (unknown origin); format: ADME; conditions: TDE = time-dependent effect
T3 sequence (P08684 whole entry): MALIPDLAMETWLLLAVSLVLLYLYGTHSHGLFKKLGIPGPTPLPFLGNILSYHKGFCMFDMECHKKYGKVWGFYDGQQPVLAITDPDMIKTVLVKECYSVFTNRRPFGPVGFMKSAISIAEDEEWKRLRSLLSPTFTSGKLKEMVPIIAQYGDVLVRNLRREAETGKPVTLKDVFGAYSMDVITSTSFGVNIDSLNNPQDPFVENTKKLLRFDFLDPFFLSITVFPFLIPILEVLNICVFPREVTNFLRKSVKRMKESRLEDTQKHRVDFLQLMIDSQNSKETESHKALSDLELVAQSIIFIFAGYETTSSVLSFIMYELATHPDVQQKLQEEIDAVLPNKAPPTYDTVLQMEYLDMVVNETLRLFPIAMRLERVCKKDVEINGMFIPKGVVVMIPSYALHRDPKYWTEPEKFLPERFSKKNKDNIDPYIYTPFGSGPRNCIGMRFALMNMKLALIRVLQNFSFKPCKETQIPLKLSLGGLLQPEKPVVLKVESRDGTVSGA

[9] = tested on: Mus musculus; assay: Sleep promoting activity in OX2 receptor knockout mouse at 100 mg/kg, po administered during dark or active phase 4 hrs prior to lights on; format: functional, organism-based; design: dose 100 mg/kg; outline: as §2
[10] = tested on: Mus musculus; assay: Sleep promoting activity in wild type mouse sleep EEG model assessed as increase in delta sleep at 100 mg/kg, po administered during dark or active phase 4 hrs prior to lights on measured for 2 hrs following drug administration; format: functional, organism-based; design: dose 100 mg/kg; outline: as §2
[11] = Half life in iv dosed dog; format: ADME, organism-based, Canis lupus familiaris; conditions: in vivo
[12] = Clearance in iv dosed dog; format: ADME, organism-based, Canis lupus familiaris; conditions: in vivo
[13] = Lipophilicity, log D of the compound at pH 7 by HPLC analysis; format: physicochemical; conditions: buffer
Outline: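 High-throughput HPLC logD at pH 7 using a reversed-phase C18 column, with phosphate-buffered saline pH 7 and acetonitrile as mobile phases. The system is calibrated with standards of published shake-flask logD, and logD is read from a linear regression of retention time against logD.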

[14] = biological target: Cytochrome P450 2C9 (Homo sapiens, UniProt P11712); assay: Inhibition of CYP2C9 (unknown origin); format: ADME
Chain of Cytochrome P450 2C9 (P11712 whole entry): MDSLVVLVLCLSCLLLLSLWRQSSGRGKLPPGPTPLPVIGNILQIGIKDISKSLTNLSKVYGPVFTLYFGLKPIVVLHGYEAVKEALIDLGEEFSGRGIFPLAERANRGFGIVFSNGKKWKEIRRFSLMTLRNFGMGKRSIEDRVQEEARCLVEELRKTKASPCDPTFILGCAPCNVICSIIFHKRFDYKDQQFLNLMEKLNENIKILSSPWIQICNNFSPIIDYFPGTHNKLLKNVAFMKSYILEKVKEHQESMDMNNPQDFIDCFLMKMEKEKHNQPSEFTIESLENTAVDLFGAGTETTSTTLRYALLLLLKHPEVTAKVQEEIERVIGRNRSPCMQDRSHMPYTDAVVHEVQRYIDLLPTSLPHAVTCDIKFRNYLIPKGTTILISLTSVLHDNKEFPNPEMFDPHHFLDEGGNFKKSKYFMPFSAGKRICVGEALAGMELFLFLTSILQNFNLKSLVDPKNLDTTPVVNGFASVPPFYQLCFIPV

[15] = Solubility of the compound at pH 7 by HPLC analysis; format: physicochemical; conditions: buffer
[16] = biological target: CYP3A4 (Homo sapiens, UniProt P08684); assay: Time-dependent inhibition of CYP3A4 (unknown origin) assessed as IC50 shift ratio; format: ADME; conditions: read-out: Ratio IC50
Chain of CYP3A4 (P08684 whole entry): as the sequence (P08684 whole entry) above

[17] = Plasma protein binding in human; format: ADME, cell-free; conditions: read-out: PPB (converted)
[18] = tested on: Mus musculus; assay: Sleep promoting activity in wild type mouse sleep EEG model assessed as increase in REM sleep at 100 mg/kg, po administered during dark or active phase 4 hrs prior to lights on measured during first 30 mins after drug administration; format: functional, organism-based; design: dose 100 mg/kg; outline: as §2
[19] = tested on: Mus musculus; assay: Sleep promoting activity in wild type mouse sleep EEG model assessed as reduction of active wake at 100 mg/kg, po administered during dark or active phase 4 hrs prior to lights on measured for 2 hrs following drug administration; format: functional, organism-based; design: dose 100 mg/kg; outline: as §2
[20] = Plasma concentration in mouse at 100 mg/kg, po; format: ADME, organism-based; design: dose 100 mg/kg, route oral
[21] = tested on: Mus musculus; assay: Sleep promoting activity in wild type mouse sleep EEG model assessed as reduction of active wake at 100 mg/kg, po administered during dark or active phase 4 hrs prior to lights on measured during first 30 mins after drug administration; format: functional, organism-based; design: dose 100 mg/kg; outline: as §2
[22] = tested on: Mus musculus; assay: Sleep promoting activity in wild type mouse sleep EEG model assessed as increase in delta sleep at 100 mg/kg, po administered during dark or active phase 4 hrs prior to lights on measured during first 30 mins after drug administration; format: functional, organism-based; design: dose 100 mg/kg; outline: as §2
[23] = tested on: Mus musculus; assay: Sleep promoting activity in wild type mouse sleep EEG model assessed as duration of sleep at 100 mg/kg, po administered during dark or active phase 4 hrs prior to lights on; format: functional; outline: as §2
[24] = biological target: Voltage-gated inwardly rectifying potassium channel KCNH2 (Homo sapiens, UniProt Q12809); assay: Inhibition of human ERG
Chain of Voltage-gated inwardly rectifying potassium channel KCNH2 (Q12809 whole entry): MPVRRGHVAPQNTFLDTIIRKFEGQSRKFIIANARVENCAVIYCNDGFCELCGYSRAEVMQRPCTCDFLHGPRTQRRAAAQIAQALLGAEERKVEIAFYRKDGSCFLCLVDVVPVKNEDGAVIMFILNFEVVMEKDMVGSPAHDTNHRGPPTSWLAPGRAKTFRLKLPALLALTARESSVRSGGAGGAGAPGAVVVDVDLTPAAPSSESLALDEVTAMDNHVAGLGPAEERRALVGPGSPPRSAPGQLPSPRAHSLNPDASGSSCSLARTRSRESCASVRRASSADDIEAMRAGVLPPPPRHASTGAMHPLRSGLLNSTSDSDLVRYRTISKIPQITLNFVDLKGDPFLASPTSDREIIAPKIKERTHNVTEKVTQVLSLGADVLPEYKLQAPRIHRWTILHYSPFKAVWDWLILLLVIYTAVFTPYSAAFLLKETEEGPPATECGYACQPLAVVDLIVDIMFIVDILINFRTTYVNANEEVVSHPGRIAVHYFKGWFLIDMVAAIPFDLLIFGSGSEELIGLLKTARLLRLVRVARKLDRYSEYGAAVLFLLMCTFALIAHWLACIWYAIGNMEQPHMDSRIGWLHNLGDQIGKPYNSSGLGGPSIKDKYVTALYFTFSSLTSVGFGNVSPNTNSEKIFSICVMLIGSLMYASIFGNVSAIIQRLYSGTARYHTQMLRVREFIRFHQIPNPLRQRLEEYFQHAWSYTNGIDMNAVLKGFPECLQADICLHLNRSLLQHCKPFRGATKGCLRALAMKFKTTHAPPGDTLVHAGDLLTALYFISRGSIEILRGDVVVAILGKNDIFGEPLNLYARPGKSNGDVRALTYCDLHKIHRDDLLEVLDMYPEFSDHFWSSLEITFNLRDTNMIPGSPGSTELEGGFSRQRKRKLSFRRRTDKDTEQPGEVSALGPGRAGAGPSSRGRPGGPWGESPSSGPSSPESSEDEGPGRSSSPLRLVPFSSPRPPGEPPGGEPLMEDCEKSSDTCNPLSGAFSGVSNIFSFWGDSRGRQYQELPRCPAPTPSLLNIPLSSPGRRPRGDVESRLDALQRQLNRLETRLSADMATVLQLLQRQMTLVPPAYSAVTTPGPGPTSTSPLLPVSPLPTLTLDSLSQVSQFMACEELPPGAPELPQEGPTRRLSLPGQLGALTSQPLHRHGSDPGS

[25] = biological target: T3, Cytochrome P450 3A4; assay: Inhibition of CYP3A4 (unknown origin); format: ADME

SMILES: Cc1ccc(-n2nccn2)c(C(=O)N2C[C@H](C#Cc3ccccn3)CC[C@H]2C)c1
- IC50 [1]: 42 nM
- Ki [2]: 11 nM
- Ki [3]: 27 nM
- IC50 [4]: 100 nM

SMILES: Cc1ccc(-n2nccn2)c(C(=O)N2C[C@H](C#Cc3ccncc3)CC[C@H]2C)c1
- Ki [2]: 7 nM
- Ki [3]: 26 nM

SMILES: Cc1ccc(-n2nccn2)c(C(=O)N2C[C@H](/C=C\c3ccc(F)cn3)CC[C@H]2C)c1
- IC50 [1]: 417 nM
- Ki [2]: 28 nM
- Ki [3]: 135 nM
- IC50 [4]: 706 nM

SMILES: Cc1ccc(-n2nccn2)c(C(=O)N2C[C@H](C#Cc3cc(CO)ccn3)CC[C@H]2C)c1
- Ki [2]: 42 nM
- Ki [3]: 76 nM

SMILES: Cc1ccc(-n2nccn2)c(C(=O)N2C[C@H](/C=C/c3ccc(F)cn3)CC[C@H]2C)c1
- IC50 [1]: 34 nM
- Ki [2]: 3 nM
- Ki [3]: 17 nM
- IC50 [4]: 140 nM

SMILES: Cc1ccc(-n2nccn2)c(C(=O)N2C[C@H](C#Cc3ccc(F)cn3)CC[C@H]2C)c1
- Activity [5]: Active
- fraction unbound [6]: 0.039
- INH [7]: > 50 µM
- inhibition (INH) [8]: tde
- Activity [9]: inactive
- Activity [10]: Active
- half-life [11]: 120 min
- IC50 [1]: 24 nM
- clearance [12]: 1.6 mL/min/kg
- logD [13]: 3.7
- INH [14]: 32 µM
- solubility [15]: 124 µM (≈ 50 µg/mL)
- IC50 shift [16]: > 6.4
- fraction unbound [17]: 0.009
- Activity [18]: Active
- Ki [2]: 1.1 nM
- Activity [19]: Active
- Ki [3]: 1.1 nM
- AUC [20]: 60 µM·h
- Activity [21]: Active
- IC50 [4]: 31 nM
- Activity [22]: Active
- Time [23]: 2 h
- INH [24]: 23 µM
- IC50 [25]: > 50 µM

SMILES: Cc1ccc(-n2nccn2)c(C(=O)N2C[C@H](CCc3ccc(F)cn3)CC[C@H]2C)c1
- IC50 [1]: 145 nM
- Ki [2]: 26 nM
- Ki [3]: 470 nM
- IC50 [4]: 861 nM

SMILES: Cc1ccc(-n2nccn2)c(C(=O)N2C[C@H](C#Cc3cnccc3O)CC[C@H]2C)c1
- IC50 [1]: 52 nM
- Ki [2]: 7.5 nM
- Ki [3]: 866 nM
- IC50 [4]: 3880 nM

SMILES: Cc1ccc(-n2nccn2)c(C(=O)N2C[C@H](C#Cc3cccnc3)CC[C@H]2C)c1
- IC50 [1]: 28 nM
- Ki [2]: 41 nM
- Ki [3]: 107 nM
- IC50 [4]: 83 nM

SMILES: Cc1ccc(-n2nccn2)c(C(=O)N2C[C@H](C#Cc3cncc(CO)c3)CC[C@H]2C)c1
- Ki [2]: 32 nM
- Ki [3]: 108 nM

SMILES: Cc1ccc(-n2nccn2)c(C(=O)N2C[C@H](C#Cc3cccc(CO)n3)CC[C@H]2C)c1
- IC50 [1]: 26 nM
- logD [13]: 2.1
- Ki [2]: 5.6 nM
- Ki [3]: 18 nM
- IC50 [4]: 59 nM

SMILES: Cc1ccc(-n2nccn2)c(C(=O)N2C[C@H](C#Cc3cccnc3O)CC[C@H]2C)c1
- Ki [2]: 24 nM
- Ki [3]: 24 nM

SMILES: Cc1ccc(-n2nccn2)c(C(=O)N2C[C@H](COc3ccc(F)cn3)CC[C@H]2C)c1
- IC50 [1]: 15 nM
- Ki [2]: 0.2 nM
- Ki [3]: 1 nM
- IC50 [4]: 16 nM

SMILES: Cc1ccc(-n2nccn2)c(C(=O)N2C[C@H](C#Cc3cccc(CO)c3)CC[C@H]2C)c1
- IC50 [1]: 6.3 nM
- Ki [2]: 0.53 nM
- Ki [3]: 0.56 nM
- IC50 [4]: 6.3 nM
- IC50 [25]: 4 µM

SMILES: Cc1ccc(-n2nccn2)c(C(=O)N2C[C@H](C#Cc3ccnc(CO)c3)CC[C@H]2C)c1
- IC50 [1]: 100 nM
- Ki [2]: 25 nM
- Ki [3]: 75 nM
- IC50 [4]: 298 nM

SMILES: Cc1ccc(-n2nccn2)c(C(=O)N2C[C@H](C#Cc3ccc(CO)cn3)CC[C@H]2C)c1
- Ki [2]: 130 nM
- Ki [3]: 211 nM

SMILES: Cc1ccc(-n2nccn2)c(C(=O)N2C[C@H](C#Cc3ccc(CO)nc3)CC[C@H]2C)c1
- Ki [2]: 150 nM
- Ki [3]: 339 nM
